Data as given in ChEMBL document CHEMBL3808288, “Identification and in Vivo Evaluation of Liver X Receptor β-Selective Agonists for the Potential Treatment of Alzheimer's Disease” (J Med Chem, 2016).
pEC50: −log10 of the molar value. In brackets after ≈: the same amount, converted by molar mass. Activity calls are given as the source filed them. No cut-off for these calls is given here.

Columns and labels:
Rhesus monkey [1] = test: Increase in apoE level in CSF of rhesus monkey at 5 mg/kg, po administered for 2 weeks; format: functional, organism-based; settings: Macaca mulatta
Outline: (§1)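 Rhesus monkeys were dosed orally once daily for 2 weeks after randomisation on baseline lipids, liver enzymes and liver fat. CSF was taken by lumbar puncture at baseline and at trough after the last dose, and apoE was measured against baseline.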

Cynomolgus monkey = test: Increase in triglycerides level in cynomolgus monkey liver at >= 3 mg/kg, po qd administered for 2 weeks; format: ADME, organism-based, Macaca fascicularis; settings: in vivo, 336 h
Rhesus monkey [2] = test: Increase in apoE level in plasma of rhesus monkey at 5 mg/kg, po administered for 2 weeks; format: functional, organism-based; settings: Macaca mulatta
Rhesus monkey [3] = test: Increase in hepatic fat content in rhesus monkey at 5 mg/kg, po qd for 2 weeks by magnetic resonance spectroscopic imaging method relative to vehicle control; format: ADME, organism-based, Macaca mulatta; settings: in vivo, 336 h
[4] = Ratio of drug uptake in brain to plasma in rat; format: ADME, cell-free; settings: brain and plasma, read-out: BPR
Rattus norvegicus [5] = test: Increase in apoE level in CSF of Wistar Han rat at 100 mg/kg, sc dosed for 4 days by western blotting method; format: functional, organism-based
Outline: (§2)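 Rats were dosed subcutaneously for 4 days, and apoE and Aβ were then measured in CSF.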

[6] = Oral bioavailability in rhesus monkey; format: ADME, organism-based, Macaca mulatta; settings: in vivo
Rhesus monkey [7] = test: Increase in lipid level in serum of rhesus monkey at 10 to 20 mg/kg, po qd for 2 weeks; format: ADME, organism-based, Macaca mulatta; settings: in vivo, 336 h
Mus musculus [8] = test: Toxicity in Tg2576 transgenic mouse assessed as change in plasma triglyceride level at 50 mg/kg, sc dosed for 3 weeks; format: organism-based; settings: in vivo, 504 h
Outline: (§3)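 12-month-old Tg2576 mice were dosed subcutaneously for three weeks. Brain was assayed for ABCA1 protein, soluble apoE and DEA-soluble Aβ, and plasma and liver were assayed for triglycerides. Groups were compared with vehicle by ANOVA.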

[9] = Cmax in rhesus monkey at 20 mg/kg, po administered for 2 weeks; format: ADME, organism-based, Macaca mulatta; parameters: dose 20 mg/kg, route oral; settings: in vivo
Outline: (§4)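 Cmax was estimated across a 2-week once-daily oral dosing study in rhesus monkeys.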

Rhesus monkey [10] = test: Upregulation of CETP in rhesus monkey at 20 mg/kg, po qd for 2 weeks relative to control; format: ADME, organism-based; settings: Macaca mulatta, 336 h, read-out: FC
Mus musculus [11] = test: Toxicity in wild-type mouse assessed as effect on locomotary behavior at 50 mg/kg, sc dosed for 16 days mins by open field test; format: organism-based; settings: in vivo, 384 h
Outline: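 Wild-type mice were part of a three-week subcutaneous dosing study that also included Tg2576 transgenic mice. Locomotor activity was scored in an open-field arena after 16 days of dosing.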

[12] = Solubility of the compound at pH 2; format: physicochemical; settings: buffer
Rhesus monkey [13] = test: Increase in LDL cholesterol level in rhesus monkey at 10 to 20 mg/kg, po qd for 2 weeks; format: ADME, organism-based, Macaca mulatta; settings: in vivo, 336 h
Outline: (§5)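 Rhesus monkeys were dosed orally once daily for 2 weeks. LDL and HDL cholesterol were measured in serum at trough after the last dose and compared with baseline serum samples taken before dosing.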

[14] = Volume of distribution at steady state in rhesus monkey; format: ADME, organism-based, Macaca mulatta; settings: in vivo, read-out: Vdss
Mus musculus [15] = test: Activation of LXR in Tg2576 transgenic mouse assessed decrease in DEA-soluble amyloid-beta level in brain at 50 mg/kg, sc dosed for 3 weeks; format: functional; settings: 504 h; outline: as §3
[16] = target: T1, Oxysterols receptor LXR-alpha (Homo sapiens, UniProt Q13133); test: (§6) Partial agonist activity at LXRalpha (unknown origin) expressed in human HepG2 cells co-expressing ABCA1 promoter measured after 48 hrs by cell-based transactivation assay
T1 sequence (Q13133 whole entry): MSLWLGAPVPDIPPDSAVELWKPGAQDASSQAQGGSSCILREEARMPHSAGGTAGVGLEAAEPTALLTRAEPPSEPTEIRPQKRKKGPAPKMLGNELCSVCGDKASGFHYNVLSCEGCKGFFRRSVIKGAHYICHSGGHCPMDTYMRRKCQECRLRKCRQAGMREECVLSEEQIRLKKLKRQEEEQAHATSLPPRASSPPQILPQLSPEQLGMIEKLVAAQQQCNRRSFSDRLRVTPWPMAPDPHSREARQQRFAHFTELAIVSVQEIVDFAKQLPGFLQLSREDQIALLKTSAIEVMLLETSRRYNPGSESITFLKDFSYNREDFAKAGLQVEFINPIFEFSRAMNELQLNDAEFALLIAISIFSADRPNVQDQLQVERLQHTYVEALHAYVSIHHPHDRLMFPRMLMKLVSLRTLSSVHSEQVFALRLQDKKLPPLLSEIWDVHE
Outline: (§7)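 Cell-based transactivation assay using endogenous LXRβ or LXRα. The read-out was EC50 and Emax, with Emax expressed relative to a full agonist control set at 100%.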

[17] = target: T2, Oxysterols receptor LXR-alpha (Homo sapiens) (UniProt Q13133); test: as §6; outline: as §7
T2 sequence (whole entry): T1 sequence (Q13133 whole entry)

Rhesus monkey [18] = test: Increase in amyloid beta40 in CSF of rhesus monkey at 20 mg/kg, po administered for 2 weeks; format: functional, Macaca mulatta
[19] = Half life of compound in rhesus monkey; format: ADME, organism-based, Macaca mulatta; settings: in vivo
[20] = Protein binding in rhesus monkey plasma; format: ADME, cell-free, Macaca mulatta; settings: read-out: PPB (converted)
Rhesus monkey [21] = test: Increase in lipid level in liver of rhesus monkey at 10 to 20 mg/kg, po qd for 2 weeks; format: ADME, organism-based, Macaca mulatta; settings: in vivo, 336 h
[22] = Clearance in rat; format: ADME, organism-based; settings: in vivo
Rhesus monkey [23] = test: Increase in amyloid beta42 in CSF of rhesus monkey at 20 mg/kg, po administered for 2 weeks; format: functional, Macaca mulatta
Rhesus monkey [24] = test: Increase in hepatic fat content in rhesus monkey at 10 and 20 mg/kg, po qd for 2 weeks by magnetic resonance spectroscopic imaging method relative to vehicle control; format: ADME, organism-based, Macaca mulatta; settings: in vivo, 336 h
Mus musculus [25] = test: Activation of LXR in Tg2576 transgenic mouse assessed increase in brain ABCA1 level at 50 mg/kg, sc dosed for 3 weeks by western blotting method; format: functional, organism-based; outline: as §3
Rattus norvegicus [26] = test: Toxicity in Wistar Han rat assessed as change in plasma triglyceride level at 100 mg/kg, sc dosed for 4 days […]; format: organism-based; settings: in vivo, 96 h
Mus musculus [27] = test: Reversal of hyperlocomotary behavior in Tg2576 transgenic mouse at 50 mg/kg, sc administered as single dose 4 hrs before test by open field test; format: functional, organism-based
Outline: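 A single subcutaneous dose was given 4 h before the open-field locomotor test.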

Mus musculus [28] = test: Toxicity in Tg2576 transgenic mouse assessed as change in liver triglyceride level at 50 mg/kg, sc dosed for 3 weeks; format: organism-based; settings: in vivo, 504 h; outline: as §3
Rhesus monkey [29] = test: Increase in apoE level in CSF of rhesus monkey at 10 and 20 mg/kg, po administered for 2 weeks by apoE ELISA relative to control; format: functional, Macaca mulatta; outline: as §1
[30] = Apparent permeability of compound in MDCK cells; format: ADME, cell-based, Canis lupus familiaris; settings: dog
[31] = Oral bioavailability in rat; format: ADME, organism-based; settings: in vivo
[32] = Protein binding in rat plasma; format: ADME, cell-free; settings: read-out: PPB (converted)
Rattus norvegicus [33] = test: Increase in amyloid beta level in CSF of Wistar Han rat at 100 mg/kg, sc dosed for 4 days by western blotting method; format: functional, organism-based; outline: as §2
P-gp [34] = test: Efflux ratio in MDCK cells expressing rat P-gp assessed as ratio of permeability across basolateral to apical side over apical to basolateral side; format: ADME, cell-based, Canis lupus familiaris; settings: dog, MDCK-MDR1
[35] = target: T1, Oxysterols receptor LXR-alpha; test: (§8) Partial agonist activity at GST-tagged LXRalpha-LBD (unknown origin) by LanthaScreen TR-FRET liver X receptor coactivator assay
Outline: (§9)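 Cofactor recruitment assay using the ligand binding domains of LXRβ or LXRα. The read-out was EC50 and Emax, with Emax relative to a full agonist control.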

[36] = target: T2, Oxysterols receptor LXR-alpha (Homo sapiens); test: as §8; outline: as §9
[37] = target: T3, Oxysterols receptor LXR-beta (Homo sapiens) (UniProt P55055); test: Agonist activity at GST-tagged LXRbeta-LBD (unknown origin) by LanthaScreen TR-FRET liver X receptor coactivator assay relative to T1317; outline: as §9
T3 sequence (whole entry): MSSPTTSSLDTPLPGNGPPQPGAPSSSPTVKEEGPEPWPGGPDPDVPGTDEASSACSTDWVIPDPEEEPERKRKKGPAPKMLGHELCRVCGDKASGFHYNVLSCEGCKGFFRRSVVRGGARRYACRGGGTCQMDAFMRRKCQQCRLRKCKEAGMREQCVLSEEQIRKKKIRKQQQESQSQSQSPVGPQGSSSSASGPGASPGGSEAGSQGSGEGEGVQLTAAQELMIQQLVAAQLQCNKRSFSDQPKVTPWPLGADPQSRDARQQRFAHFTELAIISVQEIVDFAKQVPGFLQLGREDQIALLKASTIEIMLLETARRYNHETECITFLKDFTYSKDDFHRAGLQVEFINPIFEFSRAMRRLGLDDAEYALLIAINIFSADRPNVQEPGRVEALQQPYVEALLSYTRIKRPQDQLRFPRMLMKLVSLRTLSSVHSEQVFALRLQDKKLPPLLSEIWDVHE

[38] = target: T4, Oxysterols receptor LXR-beta (Homo sapiens, UniProt P55055); test: Agonist activity at GST-tagged LXRbeta-LBD (unknown origin) by LanthaScreen TR-FRET liver X receptor coactivator assay; outline: as §9
T4 sequence (P55055 whole entry): T3 sequence (whole entry)

Rhesus monkey [39] = test: Decrease in ratio of HDL to LDL level in rhesus monkey plasma at 10 to 20 mg/kg, po qd for 2 weeks; format: ADME, organism-based, Macaca mulatta; settings: in vivo, 336 h; outline: as §5
[40] = Half life of compound in rat; format: ADME, organism-based; settings: in vivo
[41] = target: T2, Oxysterols receptor LXR-alpha (Homo sapiens); test: Agonist activity at GST-tagged LXRalpha-LBD (unknown origin) by LanthaScreen TR-FRET liver X receptor coactivator assay T1317; outline: as §9
Mus musculus [42] = test: Reversal of hyperlocomotary behavior in Tg2576 transgenic mouse at 50 mg/kg, sc dosed for 16 days by open field test; format: functional, organism-based
Outline: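 Mice from the three-week subcutaneous study were tested in the open field for locomotor activity after 16 days of dosing. Wild-type mice were included for comparison.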

Mus musculus [43] = test: Activation of LXR in Tg2576 transgenic mouse assessed increase in soluble apoE level in brain at 50 mg/kg, sc dosed for 3 weeks; format: functional, organism-based; outline: as §3
[44] = Volume of distribution at steady state in rat; format: ADME, organism-based; settings: in vivo, read-out: Vdss
P-gp [45] = test: Efflux ratio in MDCK cells expressing human P-gp assessed as ratio of permeability across basolateral to apical side over apical to basolateral side; format: ADME, cell-based, Canis lupus familiaris; settings: dog, MDCK-MDR1
[46] = Clearance in rhesus monkey; format: ADME, organism-based, Macaca mulatta; settings: in vivo
[47] = Cmax in rhesus monkey at 10 mg/kg, po administered for 2 weeks; format: ADME, organism-based, Macaca mulatta; parameters: dose 10 mg/kg, route oral; settings: in vivo; outline: as §4
Rattus norvegicus [48] = test: Toxicity in Wistar Han rat assessed as change in liver triglyceride level at 100 mg/kg, sc dosed for 4 days […]; format: organism-based; settings: in vivo, 96 h

SMILES: CC(C)(O)CNC(=O)Nc1ccc(C(=O)N2CCN(Cc3ccc(C(O)(C(F)(F)F)C(F)(F)F)cc3)CC2)cc1F
- Activity (Rhesus monkey [1]): inactive
- Activity (Cynomolgus monkey): Toxic
- Activity (Rhesus monkey [2]): Active
- fold change (FC) (Rhesus monkey [3]): 4

SMILES: CC(C)[C@@](O)(C(=O)N1CCC(C2CCN(c3ccc(C(=O)N(C)C)c(Cl)c3)CC2)CC1)C(F)(F)F
- Kp [4]: 0.62
- Activity (Rattus norvegicus [5]): Active
- bioavailability [6]: 77%
- Activity (Rhesus monkey [7]): Non-toxic
- Activity (Mus musculus [8]): Non-toxic
- Cmax [9]: 18 µM
- fold induction at 20 mg/kg (Rhesus monkey [10]): 2.8
- Activity (Mus musculus [11]): Non-toxic
- solubility [12]: 205 µM (≈ 106 µg/mL)
- Activity (Rhesus monkey [13]): Toxic
- Vd [14]: 2.7 L/kg
- inhibition in vivo at 50 mg/kg (Mus musculus [15]): 28%
- pEC50 [16]: 6.08
- Emax [17]: 31%
- Activity (Rhesus monkey [18]): 25%
- half-life [19]: 2 h
- fraction unbound [20]: 0.007
- Activity (Rhesus monkey [21]): Non-toxic
- clearance [22]: 87 mL/min/kg
- Activity (Rhesus monkey [23]): 25%
- Activity (Rhesus monkey [24]): Non-toxic
- Activity (Mus musculus [25]): Active
- Activity (Rattus norvegicus [26]): Non-toxic
- Activity (Mus musculus [27]): inactive
- Activity (Mus musculus [28]): Non-toxic
- fold change (FC) (Rhesus monkey [29]): 3
- Papp [30]: 24 ×10⁻⁶ cm/s
- bioavailability [31]: 71%
- fraction unbound [32]: 0.018
- Activity (Rattus norvegicus [33]): Active
- efflux ratio (P-gp [34]): 0.8
- pEC50 [35]: 5.72
- Emax [36]: 49%
- Emax [37]: 103%
- pEC50 [38]: 7.52
- Activity (Rhesus monkey [39]): Toxic
- half-life [40]: 2.9 h
- Emax [41]: 49%
- Activity (Mus musculus [42]): Active
- Activity (Mus musculus [43]): Active
- Vd [44]: 8.8 L/kg
- efflux ratio (P-gp [45]): 0.6
- clearance [46]: 18 mL/min/kg
- Cmax [47]: 1 µM
- Activity (Rattus norvegicus [48]): Non-toxic
